Test results from ChEMBL document CHEMBL1165950, “Design and synthesis of new potent anticancer pyrazoles with high FLT3 kinase inhibitory selectivity” (Bioorg Med Chem, 2010).

Columns and labels:
Type in all cases: functional
UACC-62 [1] = assay: Cytotoxicity against human UACC62 cells assessed as cell growth at 10 uM after 48 hrs by sulforhodamine B assay; settings: UACC-62, 48 h, read-out: Activity
Malme-3M [2] = assay: Growth inhibition of human MALME-3M cells after 48 hrs by sulforhodamine B assay; settings: for CC50: read-out: LC50 (the source's name)
Method in brief: (§1)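 NCI 60-cell screen, five-dose mode. Cells grown in RPMI 1640 with 5% FBS and 2 mM L-glutamine and plated at 5000-40,000 cells/well according to doubling time. After 24 h preincubation, a Tz plate was TCA-fixed. Five concentrations (10-fold or 1/2 log dilutions) were applied for 48 h at 37 °C. SRB staining read at 515 nm. IC50 taken from [(Ti-Tz)/(C-Tz)]×100 = 50.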

CAKI-1 = assay: Cytotoxicity against human Caki1 cells assessed as cell growth at 10 uM after 48 hrs by sulforhodamine B assay; settings: CAKI-1, 48 h, read-out: Activity
IGROV-1 [3] = assay: Growth inhibition of human IGROV1 cells after 48 hrs by sulforhodamine B assay; settings: IGROV-1, 48 h; for CC50: read-out: LC50 (the source's name); method in brief: as §1
TK-10 = assay: Cytotoxicity against human TK10 cells assessed as cell growth at 0.001 uM after 48 hrs by sulforhodamine B assay; settings: TK-10, 48 h, read-out: Activity
NCI-H322M = assay: Cytotoxicity against human NCI-H322M cells assessed as cell growth at 10 uM after 48 hrs by sulforhodamine B assay; settings: read-out: Activity
MDA-MB-435 = assay: Cytotoxicity against human MDA-MB-435 cells assessed as cell growth at 1 uM after 48 hrs by sulforhodamine B assay; settings: MDA-MB-435, 48 h, read-out: Activity
OVCAR-8 = assay: Cytotoxicity against human OVCAR8 cells assessed as cell growth at 0.01 uM after 48 hrs by sulforhodamine B assay; settings: OVCAR-8, 48 h, read-out: Activity
CCRF-CEM = assay: Cytotoxicity against human CCRF-CEM cells assessed as cell growth at 100 nM after 48 hrs by sulforhodamine B assay; settings: read-out: Activity
Method in brief: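 NCI-60 five-dose screen. Cells were grown in RPMI 1640 with 5% FBS and 2 mM L-glutamine, plated at 5000–40,000 cells/well and preincubated for 24 h. Time-zero plates were TCA-fixed. DMSO-solubilized drug was added at five concentrations (10-fold or ½-log serial dilutions) for 48 h at 37 °C, 5% CO2. Cells were TCA-fixed, stained with 0.4% SRB and read at 515 nm. Percent growth used time-zero, control and test absorbances.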

UACC-62 [4] = assay: Cytotoxicity against human UACC62 cells assessed as cell growth at 10 uM; settings: read-out: Activity
Method in brief: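 NCI-60 screen: cells grown in RPMI 1640 with 5% FBS and 2 mM L-glutamine, plated at 5000–40,000 cells/well according to doubling time, and preincubated 24 h at 37 °C, 5% CO2. The single 10 µM dose (DMSO stock) was added, then incubated 48 h. Cells were TCA-fixed and stained with 0.4% SRB, read at 515 nm, and growth % calculated against time-zero and control plates.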

SNB-19 = assay: Cytotoxicity against human SNB19 cells assessed as cell growth at 10 uM after 48 hrs by sulforhodamine B assay; settings: SNB-19, 48 h, read-out: Activity
HCT-15 = assay: Growth inhibition of human HCT15 cells after 48 hrs by sulforhodamine B assay; settings: HCT-15, 48 h; for CC50: read-out: LC50 (the source's name); method in brief: as §1
Malme-3M [5] = assay: Cytotoxicity against human MALME-3M cells assessed as cell growth at 1 uM after 48 hrs by sulforhodamine B assay; settings: read-out: Activity
HT-29 = assay: Cytotoxicity against human HT-29 cells assessed as cell growth at 0.01 uM after 48 hrs by sulforhodamine B assay; settings: HT-29, 48 h, read-out: Activity
T47D = assay: Cytotoxicity against human T47D cells assessed as cell growth at 0.001 uM after 48 hrs by sulforhodamine B assay; settings: read-out: Activity
[6] = Cytotoxicity against human Hs 578T cells assessed as cell growth at 0.001 uM after 48 hrs by sulforhodamine B assay; settings: read-out: Activity
MOLT-4 = assay: Cytotoxicity against human MOLT4 cells assessed as cell growth at 0.01 uM after 48 hrs by sulforhodamine B assay; settings: MOLT-4, 48 h, read-out: Activity
UO-31 = assay: Cytotoxicity against human UO31 cells assessed as cell growth at 100 nM after 48 hrs by sulforhodamine B assay; settings: UO-31, 48 h, read-out: Activity
[7] = Cytotoxicity against human Hs 578T cells assessed as cell growth at 10 uM; settings: read-out: Activity
Method in brief: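 Single-dose NCI-60 screen at 10 µM. Cells were grown in RPMI 1640 with 5% FBS and 2 mM L-glutamine, then treated for 48 h at 37 °C. Protein was measured by SRB staining with absorbance at 515 nm. Percentage growth was recorded, and inhibition percentage was calculated as 100 minus growth percentage.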

MDA-MB-231 [8] = assay: Cytotoxicity against human MDA-MB-231 cells assessed as cell growth at 100 nM after 48 hrs by sulforhodamine B assay; settings: MDA-MB-231, 48 h, read-out: Activity
HL-60(TB) = assay: Cytotoxicity against human HL-60(TB) cells assessed as cell growth at 100 nM after 48 hrs by sulforhodamine B assay; settings: HL-60, 48 h, read-out: Activity
Method in brief: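 NCI 60-cell panel. Cells are grown in RPMI 1640 with 5% FBS and 2 mM L-glutamine, seeded at 5000–40,000 cells/well according to doubling time, and preincubated 24 h. Time-zero plates are TCA-fixed. Compound from DMSO stock is given at five 10-fold or 1/2-log concentrations for 48 h at 37 °C, 5% CO2. Suspension cells are fixed with 80% TCA (final 16%) and SRB-stained, with absorbance at 515 nm. Percent growth is derived from Tz, control and test readings.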

SK-MEL-2 = assay: Growth inhibition of human SK-MEL-2 cells after 48 hrs by sulforhodamine B assay; settings: SK-MEL-2, 48 h; for CC50: read-out: LC50 (the source's name); method in brief: as §1
SK-MEL-5 = assay: Growth inhibition of human SK-MEL-5 cells after 48 hrs by sulforhodamine B assay; settings: SK-MEL-5, 48 h; for CC50: read-out: LC50 (the source's name); method in brief: as §1
IGROV-1 [9] = assay: Cytotoxicity against human IGROV1 cells assessed as cell growth at 1 uM after 48 hrs by sulforhodamine B assay; settings: IGROV-1, 48 h, read-out: Activity
SF-268 = assay: Cytotoxicity against human SF268 cells assessed as cell growth at 0.001 uM after 48 hrs by sulforhodamine B assay; settings: SF-268, 48 h, read-out: Activity
SNB-75 = assay: Growth inhibition of human SNB75 cells after 48 hrs by sulforhodamine B assay; settings: SNB-75, 48 h; for CC50: read-out: LC50 (the source's name); method in brief: as §1
MDA-MB-231 [10] = assay: Cytotoxicity against human MDA-MB-231 cells assessed as cell growth at 1 uM after 48 hrs by sulforhodamine B assay; settings: MDA-MB-231, 48 h, read-out: Activity

| SMILES | growth at 10 µM (UACC-62 [1]) | TGI (Malme-3M [2]) | CC50 (Malme-3M [2]) | growth at 10 µM (CAKI-1) | GI50 (IGROV-1 [3]) | TGI (IGROV-1 [3]) | CC50 (IGROV-1 [3]) | growth at 0.001 µM (TK-10) | growth at 10 µM (NCI-H322M) | growth at 1 µM (MDA-MB-435) | growth at 0.01 µM (OVCAR-8) | growth at 0.1 µM (CCRF-CEM) | growth at 10 µM (UACC-62 [4]) | growth at 10 µM (SNB-19) | GI50 (HCT-15) | TGI (HCT-15) | CC50 (HCT-15) | growth at 1 µM (Malme-3M [5]) | growth at 0.01 µM (HT-29) | growth at 0.001 µM (T47D) | other results |
| --- | --- | --- | --- | --- | --- | --- | --- | --- | --- | --- | --- | --- | --- | --- | --- | --- | --- | --- | --- | --- | --- |
| Cc1cc(O)cc(-c2nn(CC#N)cc2-c2ccnc(-c3ccc(Oc4ccccc4)cc3)c2)c1 | -95% | 3.58 µM | 7.12 µM | -67% | 1.74 µM | 3.75 µM | 8.07 µM | 91% | -89% | -18% | 91% | 86% | 68.1% | -93% | 2.14 µM | 5.38 µM | 26.1 µM | -75% | 104% | 95% | GI50 (Malme-3M [2]): 1.81 µM; growth at 0.001 µM [6]: 103%; growth at 0.01 µM (MOLT-4): 93%; growth at 0.1 µM (UO-31): 85%; growth at 10 µM [7]: 75.9%; growth at 0.1 µM (MDA-MB-231 [8]): 85%; growth at 0.1 µM (HL-60(TB)): 92%; GI50 (SK-MEL-2): 3.44 µM; TGI (SK-MEL-2): 11.7 µM; CC50 (SK-MEL-2): 44.2 µM; GI50 (SK-MEL-5): 2.93 µM; TGI (SK-MEL-5): 9.9 µM; CC50 (SK-MEL-5): 31.5 µM; growth at 1 µM (IGROV-1 [9]): -64%; growth at 0.001 µM (SF-268): 88%; GI50 (SNB-75): 3.82 µM; TGI (SNB-75): 17.1 µM; CC50 (SNB-75): 42 µM; growth at 1 µM (MDA-MB-231 [10]): -13% |
| Cc1cc(O)cc(-c2nn(CC#N)cc2-c2ccnc(-c3ccc(N(C)C)cc3)c2)c1 | -80% | 39.2 µM | > 100 µM | -31% | 3.91 µM | 24.8 µM | > 100 µM | 105% | -11% | -49% | 97% | 96% | 25.1% | -15% | 3.36 µM | 18.2 µM | > 100 µM | 27% | 96% | 93% | GI50 (Malme-3M [2]): 4.56 µM; growth at 0.001 µM [6]: 98%; growth at 0.01 µM (MOLT-4): 96%; growth at 0.1 µM (UO-31): 82%; growth at 10 µM [7]: 47.7%; growth at 0.1 µM (MDA-MB-231 [8]): 84%; growth at 0.1 µM (HL-60(TB)): 98%; GI50 (SK-MEL-2): 4.15 µM; TGI (SK-MEL-2): 15.8 µM; CC50 (SK-MEL-2): > 100 µM; GI50 (SK-MEL-5): 1.99 µM; TGI (SK-MEL-5): 5.75 µM; CC50 (SK-MEL-5): 22.9 µM; growth at 1 µM (IGROV-1 [9]): 24%; growth at 0.001 µM (SF-268): 97%; GI50 (SNB-75): 1.86 µM; TGI (SNB-75): 5.94 µM; CC50 (SNB-75): > 100 µM; growth at 1 µM (MDA-MB-231 [10]): 11% |
| COc1cc(C)cc(-c2nn(CC#N)cc2-c2ccnc(-c3ccc(N(C)C)cc3)c2)c1 | -8% | > 100 µM | > 100 µM | -11% | 0.402 µM | 30.1 µM | > 100 µM | 109% | 27% | -7% | 97% | 24% | 19.1% | 9% | 0.35 µM | 8.79 µM | > 100 µM | 61% | 105% | 102% | growth at 0.001 µM [6]: 103%; growth at 0.01 µM (MOLT-4): 93%; growth at 0.1 µM (UO-31): 39%; growth at 10 µM [7]: 31.6%; growth at 0.1 µM (MDA-MB-231 [8]): 52%; growth at 0.1 µM (HL-60(TB)): -3%; GI50 (SK-MEL-2): 1.01 µM; TGI (SK-MEL-2): 45.5 µM; CC50 (SK-MEL-2): > 100 µM; GI50 (SK-MEL-5): 0.269 µM; TGI (SK-MEL-5): 0.672 µM; CC50 (SK-MEL-5): 24 µM; growth at 1 µM (IGROV-1 [9]): 5%; growth at 0.001 µM (SF-268): 103%; GI50 (SNB-75): 0.286 µM; TGI (SNB-75): 0.848 µM; CC50 (SNB-75): > 100 µM; growth at 1 µM (MDA-MB-231 [10]): -15% |
